Only some compounds are listed: those with a hit (about 1.6% of all), similar ones and a draw of the others.
Tn7 DDE FP = inhibitors of Tn7 peptide binding to human fibrin DD(E) | P02675 | FP displacement of FITC-Tn7 peptide from fibrin DD(E); 0% = median of compound wells per plate | inhibition, % at 8.3 µM | 370,000 tested, 0.13% active;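 active means inhibition above the mean of compounds falling within the control limits plus 3 SD of them, cut at about 14% in these data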;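 further: 0% = plate median of compound wells and 100% = 10 µM Aha-Tn7 peptide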
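Assay system: human fibrin DD(E). Input: DD(E) 2 µM final. Medium: Tris buffer with calcium and detergent, pH 7.8. Compound dosing: single point at 8.3 µM. Timing: 10 min plus 3 h, room temperature. Technique: fluorescence polarization of the labelled Tn7 tracer. Read-out: percent inhibition. Replicates: singlicate testing.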
MT1-MMP act inh = MT1-MMP (human) activation inhibition; 360,000 tested, 0.061% active; HT1080 RFP-PRO-GFP cells, GFP/RFP ratio fluorescence, overnight; percent of plate control window, DMSO zero; GFP/RFP ratio change, % at 20 µM; P50281;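 active means GFP/RFP ratio change of at least 30% with cell ATP level not reduced by more than half and red fluorescence within 50% of control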
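Test system: HT1080 RFP-PRO-GFP cells; Benchmarks: DMSO and RFP-L50D-GFP cell wells; Timing: cells overnight before dosing, compound overnight, 37 °C, 5% CO2; Compound: one 20 µM compound dose with 1% DMSO; Read-out: GFP/RFP fluorescence ratio.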
Tn6 DDE FP = disrupts Tn6 cyclic peptide binding to fibrin D-Dimer-E complex. Fibrin DD(E) TRITC-Tn6 fluorescence polarization displacement. P02675. 370,000 tested, 0.21% active. inhibition, % at 8.3 µM. AID 720509;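 active means inhibition above a per-campaign cutoff: mean of compounds within control limits plus 3 SD, cut at about 15% in these data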;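 further: 0% = median of all compound wells on the plate and 100% = blocking peptide control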
ADAM17 inh = inhibits human ADAM17. P78536. 370,000 tested, 0.83% active. recombinant ADAM17, EDANS/DABCYL FRET peptide cleavage. AID 720648. inhibition, % at 6.95 µM;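 active means inhibition above the mean of compounds lying between control limits plus 3 SD, set per campaign, cut at about 8.5% in these data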;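 further: 0% = DMSO-only wells as the low control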
ADAM10 inh = inhibitors of human ADAM10 | inhibition, % at 7 µM | 370,000 tested, 0.62% active | O14672 | recombinant ADAM10, EDANS/DABCYL FRET peptide cleavage, 3 h;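 active means inhibition above a per-campaign cutoff equal to the mean of compounds falling between control-based bounds plus 3 SD, cut at about 20% in these data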;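 further: 0% = DMSO wells while the 100% control is not disclosed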
Target sequence (O14672 214-748 limits assumed): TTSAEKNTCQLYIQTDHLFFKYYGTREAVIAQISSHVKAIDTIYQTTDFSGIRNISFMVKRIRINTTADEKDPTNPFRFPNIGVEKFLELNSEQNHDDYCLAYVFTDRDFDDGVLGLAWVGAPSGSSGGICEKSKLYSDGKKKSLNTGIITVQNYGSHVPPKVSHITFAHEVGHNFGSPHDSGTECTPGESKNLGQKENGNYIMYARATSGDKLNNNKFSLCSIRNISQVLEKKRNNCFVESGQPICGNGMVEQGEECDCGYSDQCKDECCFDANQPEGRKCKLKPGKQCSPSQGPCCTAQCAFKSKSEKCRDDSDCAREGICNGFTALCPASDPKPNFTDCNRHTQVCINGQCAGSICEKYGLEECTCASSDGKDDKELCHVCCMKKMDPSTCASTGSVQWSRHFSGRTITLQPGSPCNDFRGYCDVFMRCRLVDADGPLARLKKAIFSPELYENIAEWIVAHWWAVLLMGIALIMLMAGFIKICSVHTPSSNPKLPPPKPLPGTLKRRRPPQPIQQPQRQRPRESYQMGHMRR
ADAM10 counter = counter-screen for ADAM17 exosite inhibitors: inhibitors of human ADAM10. 2,900 tested, 47% active. shares compounds with ADAM17 inh. recombinant ADAM10, EDANS/DABCYL FRET peptide cleavage, 3 h. inhibition, % at 6.95 µM;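 active means mean inhibition over the triplicate runs exceeds the activity threshold set in the earlier primary screen, cut at about 20% in these data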;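 further: 0% = DMSO wells and 100% = marimastat wells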
ADAM17 confirm = human ADAM17 inhibition, confirmation. shares compounds with ADAM17 inh. recombinant ADAM17, EDANS/DABCYL QFRET peptide cleavage. inhibition, % at 6.95 µM. 2,900 tested, 65% active. AID 743257;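 active means mean inhibition across replicates above the hit cutoff set in the primary screen, cut at about 8.5% in these data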;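 further: 0% = DMSO wells and 100% = marimastat wells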
* hit, by the source's call; . = not tested or not shown; ! = a repeat was not active.

SMILES	Tn7 DDE FP	MT1-MMP act inh	Tn6 DDE FP	ADAM17 inh	ADAM10 inh	ADAM10 counter	ADAM17 confirm
O=C(C[C@@H]1C/C=C\CCC(=O)OC[C@@H]2CCCN2C1=O)N[C@@H](CO)Cc1ccccc1	4	-2	-1	8.9*	3	4	3
COc1ccc(/C(O)=C2/C(=O)C(=O)N(CC3CCCO3)C2c2cccc(O)c2)cc1 (configuration not stated)	1	2	-5	8.8*	4	7	6
CCOC(=O)c1c(C)[nH]c(C)c1C(=O)COC(=O)/C=C/c1ccc(OC(F)F)cc1	-10	-1	4	9.3*	17	21*	10*
CSCCC(NS(=O)(=O)c1cccc(C(F)(F)F)c1)C(=O)N(C)CCOc1ccc(Cl)cc1 (configuration not stated)	-1	-4	0	11*	17	41*	21*
O=C(CNC(=O)/C(=C\c1ccc(Br)cc1)NC(=O)c1ccccc1)OCc1ccccc1	-4	0	-3	10*	12	22*	6
Cc1ccccc1C1c2[nH]c3ccccc3c2C[C@H]2C(=O)N(C3CCN(Cc4ccccc4)CC3)CC(=O)N12 (some centres not stated)	3	-12	-8	8.7*	18	26*	14*
COc1ccc(C2OC(CCc3ccccc3)CC3=C2C(=O)OC(C)(C)O3)cc1 (configuration not stated)	5	-3	2	8.7*	6	8	6
CCOc1ccccc1C1c2[nH]c3ccccc3c2C[C@H]2C(=O)N(C3CCN(Cc4ccccc4)CC3)CC(=O)N12 (some centres not stated)	7	-4	-2	9.7*	19	27*	14*
c1ccc(CNc2ccccn2)cc1	5	-2	5	-7	-2	.	.
COc1ccc(OC)c(NC(=S)NCc2ccccc2OC)c1	3	3	12	-5	-4	.	.
CN(C)Cc1c(C(C)(C)O)[nH]c2cc(F)ccc12	7	.	-5	-2	-8	.	.
S=C(Nc1ccccc1Br)OCCN1CCCC12CCC(c1ccccc1)CC2 (configuration not stated)	-11	.	-3	-3	1	.	.
COC(=O)C1=C(C)N(C)C(=NCc2ccc3c(c2)OCO3)NC1c1cccc(F)c1 (configuration not stated)	-6	.	7	3	-4	.	.
CC(C)CN1C(=O)C[C@]2(C(=O)N(C)c3ccc(NC(=O)C(F)(F)F)cc32)C1c1ccccc1 (some centres not stated)	-1	.	1	-3	-5	.	.
Cc1ccc(-c2nnn(CC(=O)Nc3ccc(S(=O)(=O)N4CCC(C)CC4)cc3)n2)cc1	8	5	-3	6	7	.	.
CCOc1cccc(-c2c(C(=O)N/N=C/c3ccc(C)s3)nnn2-c2nonc2N)c1	6	1	-5	9.7*	13	-20	3
COc1ccc(C2CC(=O)c3c(O)cc(O)cc3O2)c(CC=C(C)C)c1OC (configuration not stated)	2	1	-2	14*	17	25*	14*
Cc1ccccc1S(=O)(=O)N1[C@@H](c2ccc(Br)cc2)C(C(=O)O)=CC[C@H]1c1ccc(Cl)cc1	-7	-1	-7	9.3*	13	12	8.7*
COC(=O)C1=C(C)N(Cc2ccccc2C(F)(F)F)C(=NCc2ccc(OC)cc2)NC1c1ccc(Cl)cc1 (configuration not stated)	-4	.	-11	-1	3	.	.
CC(C)c1ccc(NS(=O)(=O)c2ccc(-n3cccn3)cc2)cc1	1	4	5	9.1*	12	21*	12*
O=C(NCc1n[nH]c(=S)n1-c1cccc(C(F)(F)F)c1)c1ccc(S(=O)(=O)N2CCCCC2)cc1	-9	2	-3	13*	14	9	6
CCC(C)c1ccccc1NC(=O)COC(=O)c1ccc2[nH]c3c(c2c1)CCCC3 (configuration not stated)	-1	-11	-5	11*	2	-1	6
COc1ccc(Cl)cc1NC(=O)CN(C)C(=O)CN1C(=O)NC(C)(C)C1=O	10	0	-3	-4	-8	.	.
CCCNc1nc2c(c(=O)[nH]c(=O)n2C)n1CCC(C)C	-3	2	5	8.8*	4	25*	13*
CCOC(=O)c1cc2c(c(-c3cccc(C#Cc4ccc(OC)c(OC)c4)c3)n1)[C@@H](CCO)N(S(=O)C(C)(C)C)C2 (some centres not stated)	0	6	1	8.8*	16	12	10*
SMILES	Tn7 DDE FP	MT1-MMP act inh	Tn6 DDE FP	ADAM17 inh	ADAM10 inh	ADAM10 counter	ADAM17 confirm
CCCCNc1c2c3c(cccc3n(C)c1=O)C(=O)c1ccccc1-2	.	-334	.	.	.	.	.
Cc1cc(C)nc(NS(=O)(=O)c2ccc(NC(=O)C3COc4ccccc4O3)cc2)n1 (configuration not stated)	9	-1	-2	-3	0	.	.
CCc1ccccc1NC(=O)c1cc(C)nn1-c1ccccc1	2	.	2	-3	-8	.	.
COc1cccc(C2CC(c3cccs3)=NN2C(=O)CSC2=NN3CCCC(=O)N=C3S2)c1OC (configuration not stated)	2	3	-3	-1	-15	.	.
Cc1cc(N2CCN(C(=O)Oc3ccc(-c4ccccc4)cn3)CC2)c2ccccc2n1	-5	.	-1	10*	-103	20	15*
S=c1[nH]nc(COc2ccc(Cl)cc2)n1C1CCCCC1	-6	2	2	11*	6	12	4
O=C(CN1CCN(c2nc(-c3ccccc3)cs2)CC1)Nc1ccc(Cl)c(Cl)c1	7	.	1	8.8*	13	19	12*
O=S(=O)(c1ccccc1)N(CC(O)Cn1c2ccccc2c2ccccc21)c1ccccc1 (configuration not stated)	6	-24	-12	14*	13	12	17*
CCCCNC(=O)C[C@@H]1C(=O)N2CCCC3=C2[C@@]1(C(=O)OCC)CCC3	2	.	0	-4	-1	.	.
CCOc1ccc(N(CC(=O)NCCSc2ccccn2)S(=O)(=O)c2ccc(Cl)cc2)cc1	0	-9	8	0	-3	.	.
O=S1(=O)C=C(Sc2ccc(Cl)cc2)c2ccccc2C1Cc1ccc(F)cc1 (configuration not stated)	4	.	0	1	2	.	.
COC(=O)[C@H](C)NC(=O)[C@@H]1CC=C[C@@H]2CCN(CCc3ccccc3)C(=O)[C@@H]21	4	.	5	-1	-3	.	.

High-throughput results from PubChem.
